Activity calls are given as the source filed them. No cut-off for these calls is given here.
Tests used:
[1] = Drug level in Sprague-Dawley rat blood at 3 mg/kg, po after 2 hrs by HPLC analysis; format: ADME, organism-based; design: dose 3 mg/kg, route oral; conditions: whole blood, read-out: Drug uptake
How it was run: (§1)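 Total compound concentration was measured in brain and blood at 2, 4 and 8 h after a single oral 3 mg/kg dose. Brain/blood ratio was also derived. Values are mean ± SD of three rats.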

[2] = Ratio of drug level in brain to blood in Sprague-Dawley rat at 3 mg/kg, po after 2 hrs; format: ADME, organism-based; design: dose 3 mg/kg, route oral
How it was run: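 Rats dosed 3 mg/kg orally; total compound levels measured in brain and blood at 2, 4 and 8 h, brain/blood ratio derived. Mean ± SD of three rats.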

[3] = Drug level in Sprague-Dawley rat brain at 3 mg/kg, po after 4 hrs by HPLC analysis; format: ADME, organism-based; design: dose 3 mg/kg, route oral; conditions: read-out: Drug uptake; how it was run: as §1
Rattus norvegicus = assay: Induction of 5HT1A receptor-mediated behavioral activity in rat assessed as appearance of flat body posture at 10 mg/kg, iv after 30 mins; format: functional, organism-based; design: dose 10 mg/kg
How it was run: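 Rats were conditioned to test procedures over 2 weeks and acclimated to the test cage for 1 h. Vehicle was saline containing diluted HCl. Lower lip retraction and flat body posture were scored on a 0–3 scale at 5, 10, 20 and 30 min after dosing.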

[4] = biological target: T1, 5-hydroxytryptamine receptor 1A (Homo sapiens, UniProt P08908); assay: Binding affinity to human 5HT1A receptor
T1 sequence (P08908 whole entry): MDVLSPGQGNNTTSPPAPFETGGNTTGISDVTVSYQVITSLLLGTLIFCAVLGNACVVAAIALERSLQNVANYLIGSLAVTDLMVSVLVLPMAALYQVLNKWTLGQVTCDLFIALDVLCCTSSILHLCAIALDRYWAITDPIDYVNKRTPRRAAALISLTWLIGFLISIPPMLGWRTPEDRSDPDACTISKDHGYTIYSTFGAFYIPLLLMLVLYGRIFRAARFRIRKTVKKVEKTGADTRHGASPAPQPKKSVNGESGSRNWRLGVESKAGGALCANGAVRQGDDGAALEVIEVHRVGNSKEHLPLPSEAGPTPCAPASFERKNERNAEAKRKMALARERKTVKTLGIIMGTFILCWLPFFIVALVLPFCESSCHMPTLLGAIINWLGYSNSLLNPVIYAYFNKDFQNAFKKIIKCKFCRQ
How it was run: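 CHO-cell membranes with human 5-HT1A were incubated with 0.25 nmol/L [3H]8-OH-DPAT (final) for 60 min at 27 °C. Buffer: 50 mM Tris-HCl, 10 mM MgSO4, 0.5 mM EDTA, 0.1% ascorbic acid, pH 7.4. Compound came from 270 μmol/L DMSO stock, diluted in buffer. Filtration was through GF/C presoaked in 0.3% polyethyleneimine, with two cold Tris washes. Run in duplicate or triplicate; percent inhibition of binding calculated.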

[5] = biological target: T2, 5-hydroxytryptamine receptor 3A (Homo sapiens, UniProt P46098); assay: Binding affinity to human 5HT3 receptor
T2 sequence (P46098 whole entry): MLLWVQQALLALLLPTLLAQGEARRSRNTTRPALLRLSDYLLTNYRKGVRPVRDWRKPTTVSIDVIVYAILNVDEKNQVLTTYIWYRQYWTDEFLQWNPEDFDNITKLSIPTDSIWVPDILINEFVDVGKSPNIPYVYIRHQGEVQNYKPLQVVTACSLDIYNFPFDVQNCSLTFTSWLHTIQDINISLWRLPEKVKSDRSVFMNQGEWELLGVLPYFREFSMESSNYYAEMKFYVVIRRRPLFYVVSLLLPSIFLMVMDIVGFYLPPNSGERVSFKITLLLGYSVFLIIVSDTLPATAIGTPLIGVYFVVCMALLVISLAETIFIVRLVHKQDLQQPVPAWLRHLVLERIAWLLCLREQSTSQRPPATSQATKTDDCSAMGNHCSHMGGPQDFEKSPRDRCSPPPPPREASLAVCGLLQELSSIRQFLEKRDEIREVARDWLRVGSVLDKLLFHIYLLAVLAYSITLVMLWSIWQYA
How it was run: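 HEK-293 membranes expressing human 5-HT3 were incubated with 0.5 nmol/L [3H]BRL-43694 (final) for 60 min at 25 °C. Buffer: 50 mM Tris-HCl, 5 mM MgCl2, 1 mM EDTA, pH 7.5. Compound came from 270 μmol/L DMSO stock, diluted in buffer. Filtration was through GF/B presoaked in 0.5% polyethyleneimine, with two cold Tris washes. Run in duplicate or triplicate; percent inhibition calculated.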

Adenosine receptor A1 = Adenosine receptor A1 (Homo sapiens, UniProt P30542); assay: Displacement of [3H]DPCPX from human recombinant adenosine A1 receptor
Adenosine receptor A1, sequence (P30542 whole entry): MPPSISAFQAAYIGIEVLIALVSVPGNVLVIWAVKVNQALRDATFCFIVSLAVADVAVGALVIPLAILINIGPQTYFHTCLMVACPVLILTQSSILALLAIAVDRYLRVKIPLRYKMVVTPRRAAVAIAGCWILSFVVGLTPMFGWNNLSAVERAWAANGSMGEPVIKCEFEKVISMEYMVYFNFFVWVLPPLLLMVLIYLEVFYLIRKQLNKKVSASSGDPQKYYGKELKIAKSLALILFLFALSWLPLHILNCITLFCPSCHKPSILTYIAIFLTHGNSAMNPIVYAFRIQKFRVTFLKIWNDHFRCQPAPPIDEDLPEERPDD

Adenosine receptor A3 = Adenosine receptor A3 (Homo sapiens, UniProt P0DMS8); assay: Displacement of [125I]AB-MECA from human recombinant adenosine A3 receptor
Adenosine receptor A3, sequence (P0DMS8 whole entry): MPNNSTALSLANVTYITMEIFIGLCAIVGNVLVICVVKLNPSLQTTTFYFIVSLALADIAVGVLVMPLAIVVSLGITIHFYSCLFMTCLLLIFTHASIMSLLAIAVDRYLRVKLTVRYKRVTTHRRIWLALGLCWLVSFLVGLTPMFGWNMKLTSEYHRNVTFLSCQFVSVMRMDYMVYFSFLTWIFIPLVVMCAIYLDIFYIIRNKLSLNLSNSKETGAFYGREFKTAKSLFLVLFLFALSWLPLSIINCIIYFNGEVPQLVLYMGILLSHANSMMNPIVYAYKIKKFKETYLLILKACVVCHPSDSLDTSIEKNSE

D(2) dopamine receptor = D(2) dopamine receptor (Homo sapiens, UniProt P14416); assay: Displacement of [3H]spiperone from human recombinant dopamine D2 receptor
D(2) dopamine receptor, sequence (P14416 whole entry): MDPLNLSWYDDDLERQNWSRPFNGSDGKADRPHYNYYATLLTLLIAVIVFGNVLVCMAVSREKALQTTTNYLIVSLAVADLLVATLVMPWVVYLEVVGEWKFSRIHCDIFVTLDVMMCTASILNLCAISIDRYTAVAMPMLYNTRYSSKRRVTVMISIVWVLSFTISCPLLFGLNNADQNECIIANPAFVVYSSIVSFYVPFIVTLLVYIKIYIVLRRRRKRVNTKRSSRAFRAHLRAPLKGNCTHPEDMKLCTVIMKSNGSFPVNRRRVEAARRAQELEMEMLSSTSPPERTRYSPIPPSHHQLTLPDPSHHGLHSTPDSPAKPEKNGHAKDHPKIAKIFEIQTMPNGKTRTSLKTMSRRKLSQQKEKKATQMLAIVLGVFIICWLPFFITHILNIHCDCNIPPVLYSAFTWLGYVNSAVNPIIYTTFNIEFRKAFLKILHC

Histamine H2 receptor = Histamine H2 receptor (Homo sapiens, UniProt P25021); assay: Displacement of [125I]APT from human recombinant histamine H2 receptor
Histamine H2 receptor, sequence (P25021 whole entry): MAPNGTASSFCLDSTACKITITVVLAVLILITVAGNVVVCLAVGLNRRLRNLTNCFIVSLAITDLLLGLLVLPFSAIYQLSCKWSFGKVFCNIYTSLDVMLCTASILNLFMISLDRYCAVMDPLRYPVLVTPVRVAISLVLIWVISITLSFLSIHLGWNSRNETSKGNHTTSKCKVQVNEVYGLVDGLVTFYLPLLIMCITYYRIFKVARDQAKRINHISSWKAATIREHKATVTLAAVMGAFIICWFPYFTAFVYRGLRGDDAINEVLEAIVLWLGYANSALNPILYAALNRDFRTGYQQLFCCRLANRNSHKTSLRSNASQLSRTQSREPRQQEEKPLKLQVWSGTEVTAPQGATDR

[6] = biological target: Muscarinic acetylcholine receptor M3 (Homo sapiens, UniProt P20309); assay: Displacement of [3H]4-DAMP from human recombinant muscarinic M3 receptor
Muscarinic acetylcholine receptor M3, sequence (P20309 whole entry): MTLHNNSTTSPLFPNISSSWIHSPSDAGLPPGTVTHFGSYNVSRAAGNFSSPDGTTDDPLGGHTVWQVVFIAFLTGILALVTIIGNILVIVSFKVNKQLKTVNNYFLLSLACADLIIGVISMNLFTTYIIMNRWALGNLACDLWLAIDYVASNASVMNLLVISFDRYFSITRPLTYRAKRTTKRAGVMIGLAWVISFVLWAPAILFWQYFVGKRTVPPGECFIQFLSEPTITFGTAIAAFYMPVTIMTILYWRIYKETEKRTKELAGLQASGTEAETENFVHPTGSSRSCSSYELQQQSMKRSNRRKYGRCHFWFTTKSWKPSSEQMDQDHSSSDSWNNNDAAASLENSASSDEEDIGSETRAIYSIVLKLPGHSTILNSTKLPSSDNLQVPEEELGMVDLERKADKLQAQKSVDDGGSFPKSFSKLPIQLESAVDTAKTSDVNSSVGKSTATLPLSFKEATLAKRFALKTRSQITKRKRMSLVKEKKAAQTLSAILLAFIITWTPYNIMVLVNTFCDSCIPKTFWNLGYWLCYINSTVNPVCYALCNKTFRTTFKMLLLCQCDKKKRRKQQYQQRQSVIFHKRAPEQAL

Substance-K receptor = Substance-K receptor (Homo sapiens, UniProt P21452); assay: Displacement of [125I]NKA from human recombinant NK2 receptor
Substance-K receptor, sequence (P21452 whole entry): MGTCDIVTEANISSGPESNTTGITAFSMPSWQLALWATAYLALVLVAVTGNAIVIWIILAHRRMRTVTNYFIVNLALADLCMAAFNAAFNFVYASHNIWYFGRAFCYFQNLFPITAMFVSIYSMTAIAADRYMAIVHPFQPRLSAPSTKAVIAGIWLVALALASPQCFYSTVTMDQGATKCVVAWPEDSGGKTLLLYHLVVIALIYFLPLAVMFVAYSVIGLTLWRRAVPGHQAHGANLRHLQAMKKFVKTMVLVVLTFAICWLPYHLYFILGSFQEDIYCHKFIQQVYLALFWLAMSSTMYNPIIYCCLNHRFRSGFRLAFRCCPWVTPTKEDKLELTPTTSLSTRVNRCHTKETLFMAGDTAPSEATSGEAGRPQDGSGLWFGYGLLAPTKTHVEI

Neuromedin-K receptor = Neuromedin-K receptor (Homo sapiens, UniProt P29371); assay: Displacement of [3H]SR142801 from human recombinant NK3 receptor
Neuromedin-K receptor, sequence (P29371 whole entry): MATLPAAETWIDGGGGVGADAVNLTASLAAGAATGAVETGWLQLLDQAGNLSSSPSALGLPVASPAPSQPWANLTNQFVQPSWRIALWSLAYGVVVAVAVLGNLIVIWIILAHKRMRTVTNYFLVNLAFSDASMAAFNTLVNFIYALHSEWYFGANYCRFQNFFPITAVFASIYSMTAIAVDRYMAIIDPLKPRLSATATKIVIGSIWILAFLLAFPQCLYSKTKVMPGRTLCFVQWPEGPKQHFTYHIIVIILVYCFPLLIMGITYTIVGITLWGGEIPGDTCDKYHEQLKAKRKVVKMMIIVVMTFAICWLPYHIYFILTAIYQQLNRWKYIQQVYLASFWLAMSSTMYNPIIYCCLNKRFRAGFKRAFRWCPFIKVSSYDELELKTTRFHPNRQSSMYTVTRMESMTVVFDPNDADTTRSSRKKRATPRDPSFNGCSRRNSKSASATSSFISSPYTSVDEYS

[7] = biological target: Neuropeptide Y receptor type 1 (Homo sapiens, UniProt P25929); assay: Displacement of [125I]peptide YY from NPY1 receptor in human SK-N-MC cells; format: cell-based
Neuropeptide Y receptor type 1, sequence (P25929 whole entry): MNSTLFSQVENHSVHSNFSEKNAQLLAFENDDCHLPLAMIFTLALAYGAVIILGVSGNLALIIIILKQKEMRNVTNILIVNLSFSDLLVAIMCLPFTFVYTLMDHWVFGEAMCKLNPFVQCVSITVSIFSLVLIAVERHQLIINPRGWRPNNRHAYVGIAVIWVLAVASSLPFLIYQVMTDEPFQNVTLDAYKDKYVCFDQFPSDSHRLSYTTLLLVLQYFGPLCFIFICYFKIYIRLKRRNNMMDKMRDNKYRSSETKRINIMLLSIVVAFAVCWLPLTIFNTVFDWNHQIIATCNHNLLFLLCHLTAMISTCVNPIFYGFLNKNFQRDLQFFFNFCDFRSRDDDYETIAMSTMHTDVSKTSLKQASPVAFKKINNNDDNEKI

[8] = biological target: Neuropeptide Y receptor type 2 (Homo sapiens, UniProt P49146); assay: Displacement of [125I]peptide YY from NPY2 receptor in human KAN-TS cells; format: cell-based
Neuropeptide Y receptor type 2, sequence (P49146 whole entry): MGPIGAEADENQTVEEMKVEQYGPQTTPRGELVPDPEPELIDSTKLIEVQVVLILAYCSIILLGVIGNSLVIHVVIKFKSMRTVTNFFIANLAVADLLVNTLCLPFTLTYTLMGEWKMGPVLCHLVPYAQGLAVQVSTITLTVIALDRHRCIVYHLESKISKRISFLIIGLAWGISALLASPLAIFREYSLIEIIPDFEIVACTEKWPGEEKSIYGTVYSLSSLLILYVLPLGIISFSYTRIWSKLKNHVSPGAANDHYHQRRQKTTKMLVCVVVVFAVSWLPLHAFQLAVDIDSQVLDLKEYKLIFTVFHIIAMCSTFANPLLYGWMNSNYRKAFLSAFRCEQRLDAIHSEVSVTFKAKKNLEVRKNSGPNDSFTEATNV

[9] = biological target: Kappa-type opioid receptor (Cavia porcellus, UniProt P41144); assay: Displacement of [3H]U69593 from guinea pig cerebellum kappa opioid receptor; format: tissue-based
Kappa-type opioid receptor, sequence (P41144 whole entry): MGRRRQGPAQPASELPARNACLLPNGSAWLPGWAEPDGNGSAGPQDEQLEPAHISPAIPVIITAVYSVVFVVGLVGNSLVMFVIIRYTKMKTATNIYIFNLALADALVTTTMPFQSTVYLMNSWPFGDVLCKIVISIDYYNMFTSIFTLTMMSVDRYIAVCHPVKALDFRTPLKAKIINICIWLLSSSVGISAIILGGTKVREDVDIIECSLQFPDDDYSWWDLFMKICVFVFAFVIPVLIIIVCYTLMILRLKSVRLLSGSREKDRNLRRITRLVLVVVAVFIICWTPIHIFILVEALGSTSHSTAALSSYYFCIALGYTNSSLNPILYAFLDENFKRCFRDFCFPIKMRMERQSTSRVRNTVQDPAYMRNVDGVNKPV

[10] = biological target: 5-hydroxytryptamine receptor 5A (Homo sapiens, UniProt P47898); assay: Displacement of [3H]LSD from human recombinant 5HT5A receptor
5-hydroxytryptamine receptor 5A, sequence (P47898 whole entry): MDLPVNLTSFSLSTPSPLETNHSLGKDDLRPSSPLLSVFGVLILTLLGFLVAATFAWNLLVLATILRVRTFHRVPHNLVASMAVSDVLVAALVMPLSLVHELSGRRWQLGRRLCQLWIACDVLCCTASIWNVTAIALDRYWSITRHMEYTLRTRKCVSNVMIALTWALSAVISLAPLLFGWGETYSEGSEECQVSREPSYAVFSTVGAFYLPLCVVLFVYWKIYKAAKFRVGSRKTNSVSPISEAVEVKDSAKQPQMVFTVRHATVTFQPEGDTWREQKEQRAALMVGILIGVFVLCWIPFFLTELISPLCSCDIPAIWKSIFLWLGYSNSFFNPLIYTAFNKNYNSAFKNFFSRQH

[11] = biological target: 5-hydroxytryptamine receptor 7 (Homo sapiens, UniProt P34969); assay: Displacement of [3H]LSD from human recombinant 5HT7 receptor
5-hydroxytryptamine receptor 7, sequence (P34969 whole entry): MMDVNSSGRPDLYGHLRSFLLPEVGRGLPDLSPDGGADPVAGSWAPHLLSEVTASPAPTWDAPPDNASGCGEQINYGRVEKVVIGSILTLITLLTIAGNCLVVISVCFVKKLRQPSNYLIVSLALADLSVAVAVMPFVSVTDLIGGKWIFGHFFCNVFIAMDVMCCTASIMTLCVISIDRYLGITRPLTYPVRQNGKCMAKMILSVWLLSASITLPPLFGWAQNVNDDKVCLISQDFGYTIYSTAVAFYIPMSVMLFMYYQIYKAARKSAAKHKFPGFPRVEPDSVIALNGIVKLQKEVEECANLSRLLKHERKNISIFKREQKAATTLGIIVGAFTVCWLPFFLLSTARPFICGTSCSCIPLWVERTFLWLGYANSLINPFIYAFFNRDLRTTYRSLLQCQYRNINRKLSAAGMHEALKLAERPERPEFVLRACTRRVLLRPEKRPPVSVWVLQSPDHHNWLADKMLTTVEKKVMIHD

concentration at 2 h [1]: 66.5 nM
Kp at 2 h [2]: 2.56
concentration at 4 h [3]: 70.2 nM
Ki [4]: 0.701 nM
Ki [5]: 4.72 nM
IC50 (Adenosine receptor A1): > 1000 nM
IC50 (Adenosine receptor A3): > 1000 nM
IC50 (D(2) dopamine receptor): > 1000 nM
IC50 (Histamine H2 receptor): > 1000 nM
IC50 [6]: > 1000 nM
IC50 (Substance-K receptor): > 1000 nM
IC50 (Neuromedin-K receptor): > 1000 nM
IC50 [7]: > 1000 nM
IC50 [8]: > 1000 nM
IC50 [9]: > 1000 nM
IC50 [10]: > 1000 nM
IC50 [11]: 1000 nM
Compound: Nn1c(CCCCN2CCN(c3ccc4ccccc4n3)CC2)nc2c(c1=O)CCCC2
Activity (Rattus norvegicus): Active

— ChEMBL document CHEMBL1275331, “Discovery of a novel 5-HT(3) antagonist/5-HT(1A) agonist 3-amino-5,6,7,8-tetrahydro-2-{4-[4-(quinolin-2-yl)piperazin-1-yl]butyl}quinazolin-4(3H)-one (TZB-30878) as an orally bioavailable agent for irritable bowel syndrome” (J Med Chem, 2010)
